Measured values: ChEMBL document CHEMBL4229356, “Synthesis and antikinetoplastid evaluation of bis(benzyl)spermidine derivatives” (Eur J Med Chem, 2018)

Columns and labels:
Leishmania donovani [1] = experiment: Antiparasitic activity against Leishmania donovani LV9 axenic amastigotes incubated for 72 hrs by resazurin dye based assay; assay type: functional, organism-based; conditions: LV9, 72 h
Outline: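 LV9 axenic amastigotes were derived from promastigotes in M-199 at pH 5.5, 37 °C, 5% CO2, and used in log phase. Cells at 10⁶/mL were exposed 72 h to two-fold dilutions from 100 to 0.02 μM. Resazurin was then added for 24 h in the dark and read at OD570/OD600. IC50 is relative to excipient-only controls; miltefosine was the reference.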

[2] = Cytotoxicity against mouse RAW264.7 cells assessed as reduction in cell viability after 48 hrs by resazurin assay; assay type: cell-based
Outline: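 RAW 264.7 macrophages at 2.10⁴/well were preincubated 24 h, then exposed 48 h at 37 °C, 5% CO2 to two-fold dilutions in DMEM. Resazurin was added for 4 h in the dark and read at OD570/OD600. Result given as CC50.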

[3] = Selectivity index, ratio of CC50 for mouse RAW264.7 cells to IC50 for Trypanosoma brucei gambiense FeoITMAP/1893; assay type: toxicity; conditions: read-out: Ratio CC50/IC50
[4] = tested on: Trypanosoma brucei gambiense; experiment: Trypanocidal activity against Trypanosoma brucei gambiense FeoITMAP/1893 after 72 hrs by resazurin dye based assay; assay type: functional, organism-based; conditions: FeoITMAP/1893, 72 h
Outline: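 T. b. gambiense Feo was grown in supplemented IMDM with 10% FBS. Cells at 4.10⁴/mL were exposed 72 h at 37 °C, 5% CO2 in the dark to two-fold dilutions. Resazurin (450 µM solution) was added for 6 h and read at OD570/OD600. Result given as IC50; pentamidine was the reference.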

Leishmania donovani [5] = experiment: Antiparasitic activity against Leishmania donovani LV9 axenic intramacrophage amastigotes infected in mouse RAW264.7 cells incubated for 48 hrs by Sybr Green 1 dye based fluorescence assay; assay type: functional, organism-based; conditions: LV9, RAW264.7, 48 h
Outline: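 RAW 264.7 cells at 2.10⁴/well were infected 24 h with axenic amastigotes at a 16:1 parasite to macrophage ratio, then extracellular parasites were removed. Cells were treated 48 h with two-fold dilutions from 100 µM. They were then lysed (freeze-thaw, proteinase K, 55 °C overnight) and total DNA read by SYBR Green I fluorescence against untreated infected cells. Result given as IC50.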

Mus musculus = experiment: Toxicity in Swiss mouse assessed as death at 100 mg/kg, ip administered as single dose measured up to 30 days; assay type: organism-based; conditions: in vivo, 720 h
Outline: (§1)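 Swiss mice infected ip with 10,000 T. b. brucei CMP trypanosomes, randomly grouped (six per batch), then given one ip dose of 100 or 10 mg/kg; controls received pentamidine, melarsamine or excipient. Parasitemia followed at days 2, 3, 4 and 30; deaths recorded by day post-treatment; efficacy as mean survival time minus that of excipient-treated controls (days ± SD).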

[6] = tested on: Trypanosoma brucei brucei; experiment: Antitrypanosomal activity against Trypanosoma brucei brucei CMP infected in Swiss mouse assessed as change in mean survival time at 100 mg/kg, ip administered as single dose measured up to 30 days; assay type: functional; outline: as §1
[7] = Selectivity index, ratio of CC50 for mouse RAW264.7 cells to IC50 for Leishmania donovani LV9 axenic amastigotes incubated for 72 hrs by resazurin dye based assay; assay type: toxicity; conditions: read-out: Ratio CC50/IC50
[8] = Stability in human plasma by HPLC analysis; assay type: ADME, cell-free; conditions: read-out: Stability
Outline: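 Human plasma was diluted 10-fold in PBS and incubated with 1 mM compound solutions for 0, 2 and 12 h at 37 °C. Samples were quenched with ice-cold acetonitrile, centrifuged, filtered and analysed by C18 reversed-phase HPLC at 25 °C.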

[9] = Selectivity index, ratio of CC50 for mouse RAW264.7 cells to IC50 for Leishmania donovani LV9 axenic intramacrophage amastigotes infected in mouse RAW264.7 cells; assay type: toxicity, cell-based; conditions: read-out: Ratio CC50/IC50
[10] = biological target: Trypanothione reductase (Trypanosoma brucei brucei) (UniProt P39051); experiment: Inhibition of Trypanosoma brucei trypanothione reductase at 40 uM using 100 uM TS2 as substrate in presence of NADPH by spectrophotometric method relative to control
Outline: (§2)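 Recombinant T. brucei TryR (5-10 mU) in 40 mM Hepes, 1 mM EDTA, pH 7.5, with 100 μM NADPH, 5% DMSO, at 25 °C. Inhibitor was fixed at 40 μM; TS2 at 100 or 40 μM started the reaction. NADPH consumption was followed at 340 nm and % inhibition taken against DMSO-matched controls. Run in triplicate, mean ± SD.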

[11] = biological target: Trypanothione reductase (Trypanosoma brucei brucei) (UniProt P39051); experiment: Inhibition of Trypanosoma brucei trypanothione reductase at 40 uM using 40 uM TS2 as substrate in presence of NADPH by spectrophotometric method relative to control; outline: as §2

Trypanothione reductase (Trypanosoma brucei brucei), sequence (P39051 whole entry, looked up): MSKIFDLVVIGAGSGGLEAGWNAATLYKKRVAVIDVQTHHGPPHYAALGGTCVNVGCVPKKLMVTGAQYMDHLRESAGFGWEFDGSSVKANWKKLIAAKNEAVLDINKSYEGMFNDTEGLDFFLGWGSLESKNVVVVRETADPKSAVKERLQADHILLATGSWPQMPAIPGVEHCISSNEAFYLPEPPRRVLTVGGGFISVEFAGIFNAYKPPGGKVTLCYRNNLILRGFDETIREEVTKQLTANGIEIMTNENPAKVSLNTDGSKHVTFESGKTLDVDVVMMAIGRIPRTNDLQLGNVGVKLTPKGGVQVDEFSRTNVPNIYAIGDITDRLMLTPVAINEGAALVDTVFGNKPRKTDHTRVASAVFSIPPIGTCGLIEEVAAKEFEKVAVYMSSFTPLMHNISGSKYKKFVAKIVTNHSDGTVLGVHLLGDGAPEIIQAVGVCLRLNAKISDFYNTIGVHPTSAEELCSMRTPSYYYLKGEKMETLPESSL

SMILES: NCCCCNCCCN(Cc1ccsc1)Cc1ccsc1
- IC50 (Leishmania donovani [1]): > 100 µM
- CC50 at 48 h [2]: 52.8 µM
- selectivity ratio [3]: 8.6
- IC50 [4]: 6.1 µM
- IC50 (Leishmania donovani [5]): 59.1 µM

SMILES: NCCCCN(CCCN(Cc1ccccc1)Cc1ccccc1)CCCN(Cc1ccccc1)Cc1ccccc1
- IC50 (Leishmania donovani [1]): 57.3 µM
- CC50 at 48 h [2]: 1.2 µM
- selectivity ratio [3]: 1.3
- IC50 [4]: 0.9 µM
- IC50 (Leishmania donovani [5]): 22.4 µM

SMILES: Cl.Cl.NCCS[As](SCCN)c1ccc(Nc2nc(N)nc(N)n2)cc1
- Activity (Mus musculus): Non-Toxic
- Survival [6]: >30 days

SMILES: CC(C)(C)OC(=O)NCCCCN(CCCN(Cc1ccc(F)cc1)Cc1ccc(F)cc1)CCCN(Cc1ccc(F)cc1)Cc1ccc(F)cc1
- IC50 (Leishmania donovani [1]): 6.6 µM
- CC50 at 48 h [2]: 12 µM
- selectivity ratio at 72 h [7]: 1.8
- selectivity ratio [3]: 6.3
- IC50 [4]: 1.9 µM
- IC50 (Leishmania donovani [5]): 16.6 µM

SMILES: CC(C)(C)OC(=O)NCCCCNCCCN(Cc1cccc(-c2ccccc2)c1)Cc1cccc(-c2ccccc2)c1
- IC50 (Leishmania donovani [1]): 79.5 µM
- CC50 at 48 h [2]: > 100 µM
- selectivity ratio at 72 h [7]: > 1.2
- selectivity ratio [3]: > 2.9
- IC50 [4]: 33.9 µM
- IC50 (Leishmania donovani [5]): > 100 µM

SMILES: NCCCCNCCCN(Cc1ccc(-c2ccccc2)cc1)Cc1ccc(-c2ccccc2)cc1
- IC50 (Leishmania donovani [1]): 3.9 µM
- CC50 at 48 h [2]: 4.2 µM
- selectivity ratio at 72 h [7]: 1.1
- half-life [8]: > 12 h
- selectivity ratio [3]: 21
- IC50 [4]: 0.2 µM
- IC50 (Leishmania donovani [5]): 7.1 µM

SMILES: NC1CCC(N(CCCN(Cc2ccc(F)cc2)Cc2ccc(F)cc2)CCCN(Cc2ccc(F)cc2)Cc2ccc(F)cc2)CC1 (centres undefined)
- selectivity ratio [9]: 1.1
- IC50 (Leishmania donovani [1]): 15.7 µM
- CC50 at 48 h [2]: 4.5 µM
- IC50 [4]: 10.4 µM
- IC50 (Leishmania donovani [5]): 4.2 µM

SMILES: CC(C)(C)OC(=O)NC1CCC(NCCCN(Cc2ccc(F)cc2)Cc2ccc(F)cc2)CC1 (centres undefined)
- IC50 (Leishmania donovani [1]): 6.8 µM
- CC50 at 48 h [2]: 4.2 µM
- selectivity ratio [3]: 8.4
- IC50 [4]: 0.5 µM
- IC50 (Leishmania donovani [5]): 6.8 µM

SMILES: CC(C)(C)OC(=O)NCCCCNCCCN(Cc1ccccc1)Cc1ccccc1
- selectivity ratio [9]: 3.7
- IC50 (Leishmania donovani [1]): 14.6 µM
- CC50 at 48 h [2]: 12.5 µM
- selectivity ratio [3]: 20.8
- IC50 [4]: 0.6 µM
- IC50 (Leishmania donovani [5]): 3.4 µM

SMILES: CC(C)(C)OC(=O)NCCCCNCCCN(Cc1ccc(-c2ccccc2)cc1)Cc1ccc(-c2ccccc2)cc1
- selectivity ratio [9]: > 2.4
- IC50 (Leishmania donovani [1]): 38.5 µM
- CC50 at 48 h [2]: > 100 µM
- selectivity ratio at 72 h [7]: > 2.6
- selectivity ratio [3]: > 6.9
- IC50 [4]: 14.4 µM
- IC50 (Leishmania donovani [5]): 41.7 µM

SMILES: NCCCCN(CCCN(Cc1ccc(F)cc1)Cc1ccc(F)cc1)CCCN(Cc1ccc(F)cc1)Cc1ccc(F)cc1
- IC50 (Leishmania donovani [1]): 2 µM
- CC50 at 48 h [2]: 1.5 µM
- inhibition [10]: 30%
- selectivity ratio [3]: 15
- inhibition [11]: > 60%
- IC50 [4]: 0.1 µM
- IC50 (Leishmania donovani [5]): 6.5 µM

SMILES: NCCCCNCCCN(Cc1cccc(-c2ccccc2)c1)Cc1cccc(-c2ccccc2)c1
- selectivity ratio [9]: 1.1
- IC50 (Leishmania donovani [1]): 35.7 µM
- CC50 at 48 h [2]: 30.3 µM
- selectivity ratio [3]: 3.5
- IC50 [4]: 8.7 µM
- IC50 (Leishmania donovani [5]): 27.8 µM

SMILES: CC(C)(C)OC(=O)NCCCCNCCCN(Cc1ccc(OCc2ccccc2)cc1)Cc1ccc(OCc2ccccc2)cc1
- IC50 (Leishmania donovani [1]): 26.4 µM
- CC50 at 48 h [2]: 33.3 µM
- selectivity ratio at 72 h [7]: 1.3
- selectivity ratio [3]: 7.1
- IC50 [4]: 4.7 µM
- IC50 (Leishmania donovani [5]): 42 µM

SMILES: NC1CCC(NCCCN(Cc2ccccc2)Cc2ccccc2)CC1 (centres undefined)
- selectivity ratio [9]: 1.1
- IC50 (Leishmania donovani [1]): > 100 µM
- CC50 at 48 h [2]: 7.6 µM
- selectivity ratio [3]: 3.6
- IC50 [4]: 2.1 µM
- IC50 (Leishmania donovani [5]): 6.6 µM

SMILES: NCCCCNCCCN(Cc1ccc2ccccc2c1)Cc1ccc2ccccc2c1
- IC50 (Leishmania donovani [1]): 5 µM
- CC50 at 48 h [2]: 4.9 µM
- selectivity ratio [3]: 12.2
- inhibition [11]: 47%
- IC50 [4]: 0.4 µM
- IC50 (Leishmania donovani [5]): 8.7 µM

SMILES: NCCCCNCCCN(Cc1ccc(F)cc1)Cc1ccc(F)cc1
- IC50 (Leishmania donovani [1]): 70.3 µM
- CC50 at 48 h [2]: 33.1 µM
- selectivity ratio [3]: 9.4
- IC50 [4]: 3.5 µM
- IC50 (Leishmania donovani [5]): 35.8 µM

SMILES: CC(C)(C)OC(=O)NC1CCC(NCCCN(Cc2ccccc2)Cc2ccccc2)CC1 (centres undefined)
- IC50 (Leishmania donovani [1]): 14.2 µM
- CC50 at 48 h [2]: 5.1 µM
- selectivity ratio [3]: 7.3
- IC50 [4]: 0.7 µM
- IC50 (Leishmania donovani [5]): 5.4 µM

SMILES: CC(C)(C)OC(=O)NCCCCNCCCN(Cc1ccsc1)Cc1ccsc1
- IC50 (Leishmania donovani [1]): 25.3 µM
- CC50 at 48 h [2]: 16.4 µM
- selectivity ratio [3]: 10.9
- IC50 [4]: 1.5 µM
- IC50 (Leishmania donovani [5]): 21.1 µM

SMILES: CC(C)(C)OC(=O)NC1CCC(N(CCCN(Cc2ccc(F)cc2)Cc2ccc(F)cc2)CCCN(Cc2ccc(F)cc2)Cc2ccc(F)cc2)CC1 (centres undefined)
- selectivity ratio [9]: > 5.8
- IC50 (Leishmania donovani [1]): 10.2 µM
- CC50 at 48 h [2]: > 100 µM
- selectivity ratio at 72 h [7]: > 9.8
- selectivity ratio [3]: > 23.8
- IC50 [4]: 4.2 µM
- IC50 (Leishmania donovani [5]): 17.2 µM

SMILES: CC(C)(C)OC(=O)NCCCCN(CCCN(Cc1ccccc1)Cc1ccccc1)CCCN(Cc1ccccc1)Cc1ccccc1
- selectivity ratio [9]: 8.3
- IC50 (Leishmania donovani [1]): 2.5 µM
- CC50 at 48 h [2]: 12.5 µM
- selectivity ratio at 72 h [7]: 5
- selectivity ratio [3]: 41.7
- IC50 [4]: 0.3 µM
- IC50 (Leishmania donovani [5]): 1.5 µM

SMILES: CC(C)(C)OC(=O)NCCCCNCCCN(Cc1ccc2ccccc2c1)Cc1ccc2ccccc2c1
- IC50 (Leishmania donovani [1]): 3.8 µM
- CC50 at 48 h [2]: 4.3 µM
- selectivity ratio at 72 h [7]: 1.1
- inhibition [10]: 45%
- selectivity ratio [3]: 5.4
- inhibition [11]: 60%
- IC50 [4]: 0.8 µM
- IC50 (Leishmania donovani [5]): 6.1 µM

SMILES: CC(C)(C)OC(=O)NCCCCNCCCN(Cc1ccc(F)cc1)Cc1ccc(F)cc1
- IC50 (Leishmania donovani [1]): 14.7 µM
- CC50 at 48 h [2]: 8.7 µM
- selectivity ratio [3]: 4.3
- IC50 [4]: 2 µM
- IC50 (Leishmania donovani [5]): 14.5 µM

SMILES: N=C(N)c1ccc(OCCCCCOc2ccc(C(=N)N)cc2)cc1.O=S(=O)(O)CCO.O=S(=O)(O)CCO [PENTAMIDINE ISETHIONATE]
- Activity (Mus musculus): Non-Toxic
- Survival [6]: >30 days
